Assay results: the RNAGym collection of RNA variant scans (doi:10.1126/science.aae0568)
This sample holds only a part of the variants without activity.

B1: tRNA (parent)
chain: GUUCCGUUGGCGUAAUGGUAACGCGUCUCCCUCCUAAGGAGAAGACUGCGGGUUCGAGUCCCGUACGGAACG

Variants of: B1
Experiment: yeast fitness relative to wild type (ratio to wild type); higher = fitter; tRNA-Arg(CCU), competitive growth, 37 C, YPD
Method in brief: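 Genotype frequency changes were the basis for Darwinian fitness relative to wild type. The frequencies came from 100-nucleotide paired-end sequencing of gene amplicons from the start population and each end population of pooled yeast strains with tRNA-Arg(CCU) gene variants at the native locus. Competition ran in YPD at 37°C for 24 hours in six replicates, genotypes needed ≥ 100 starting reads, and estimates < 0.5 were set to 0.5.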
Variant GUUCCGUUGGCGUAACGGUAACGCGUCUCCCUCCUAAGGAGAAGAAUGCGGGUUCGAGUCCCGUACGGAACG [U16C C46A] has a yeast fitness of 1.02. With GUUCCGUUGGCGUAACGGUAAGGCGUCUCCCUCCUAAGGAGAAGACUGCGGGUUCGAAUCCCGGACGGAACG [U16C C22G G58A U64G] the yeast fitness was at most 0.5. With GUUCCGUUGGCGUAACGGUAACGCGUCUCCCUCAUAAGGAAAAGACUGCGGGUUCGAGUCCCGUACGGAACG [U16C C34A G41A] the yeast fitness was at most 0.5. Variant GUUCCGUUGGCGUAACGGUAACGCGUCUCCCUCUUAAGGAGAAGACUGGGGGUUCGAGUCCCGUACGGAACG [U16C C34U C49G] has a yeast fitness of at most 0.5. For GUUCCGUUGGCGUAACGGUAACGCGUUUCCCUCCUAAGGAGAAGACUGCGGGUUCGAGUCCCGGACGGAACG [U16C C27U U64G], the yeast fitness was 0.536. In the case of GUUCCGUUGGCGUAACGGUAACGGGUCACCCUCCUAAGGAGAAGACUGCGGGUUCGAGUCCCGUACGGAACG [U16C C24G U28A], the yeast fitness is reported as at most 0.5. With GUUCCGUUGGCGUAACGGUAACGCGUCUCCCUUCUAAGGAGAAGACUGCGGGUUCGAGUUCCGUACCGAACG [U16C C33U C60U G67C] the yeast fitness was at most 0.5. GUUCCGUUGGCGUAACGGUAACGCGUCUGCCUCCUAAGGAGAAGACUGUGGGUUCGAGUCCCGUACGGAACG [U16C C29G C49U] showed a yeast fitness of 0.535. Work on GUUCCGUUGGCGUAACGGUAACGCGUCUCCCUUCUCAGGAGAAGACUGGGGGUUCGAGUCCCGUACGGAACG [U16C C33U A36C C49G] yielded a yeast fitness of at most 0.5. For GUUCCGUUGGCGUAACGGUAACGCGUGUCCCUCCUAAGGAGAAGACUGCGGGUUCGAGUGCCGUACGGAACG [U16C C27G C60G], the yeast fitness was 0.603. In the case of GUUCCGUUGGCGUAACGGUAACGCGUCUCCCUGCUAAGGAGAAGACUGAGGGUUGCAGUCCCGUACGGAACG [U16C C33G C49A C55G G56C], the yeast fitness is reported as at most 0.5. Variant GUUCCGUUGGCGUAACGGUAACGCGUCUCGCUCCUAAGGAGAAGACUGCGGGUUCGAGUCUCGUACGAAACG [U16C C30G C61U G68A] has a yeast fitness of at most 0.5. Variant GUUCCGUUGGCGUAACGGUAACGCGUCUACCUCCUAAGGAGAAGACUGCGGGUUGGAGUCCCGUACGGAACG [U16C C29A C55G] has a yeast fitness of 0.573. With GUUCCGUUGGCGUAACGGUAACGCGUCUCCUUAGAAAGGAGAAGACUGCGGAUUCGAGUCCCGUACGGAACG [U16C C31U C33A C34G U35A G52A] the yeast fitness was at most 0.5. With GUUCCGUUGGCGUAACGGUAAAGCGUCUCCGUCCUAAGGAGAAGAAUGUGGGUCCGAGUCCCGUACGAAACG [U16C C22A C31G C46A C49U U54C G68A] the yeast fitness was at most 0.5. GUUCCGUUGGCGUAACGGUAAUGUGUCUUCCUCCUAAGGAGAAGACUGCGGGUUCGAGUUCCGUACGGAACG [U16C C22U C24U C29U C60U] showed a yeast fitness of 0.551. Variant GUUCCGUUGGCGUAACGGUAACGCGUCUUCCUCCUAAGGAGAAGACUGCGGGUUCGAGUCCCGUACGGAACG [U16C C29U] has a yeast fitness of 0.738. With GUUCCGUUGGCGUAACGGUAACGCGUCUACCUCCUAAGGAGAAGACUGCGGGUUCGAGUCCCGUACGGAACG [U16C C29A] the yeast fitness was 0.629. Variant GUUCCGUUGGCGUAACGGUAACGCGUCUCUCUCCUUAGGAGAAGACUGCGGGUUCGAGUCCCGUACGGAACG [U16C C30U A36U] has a yeast fitness of at most 0.5. Variant GUUCCGUUGGCGUAACGGUAAUGCGUCUCCCUCCUAAGGAGAAGACUGCGGGUUCGAGUCCCGUACGGAACG [U16C C22U] has a yeast fitness of 0.741. Variant GUUCCGUUGGCGUAACGGUAAGGCGUCUCCCUCCUAAGGAGAAGACUGCGGGUUCGAGUCCCGUACGGAACG [U16C C22G] has a yeast fitness of 0.968. GUUCCGUUGGCGUAACGGUAACGGGUCACCCUCCUAAGGAGACGACUGCGGGUUCGAGUCCCGUACGGAACG [U16C C24G U28A A43C] showed a yeast fitness of at most 0.5. GUUCCGUUGGCGUAACGGUAACGCGUCUCACUCCUAUGGAGAAGACUGCGGGUUCGAGUCCCGUACGGAACG [U16C C30A A37U] showed a yeast fitness of at most 0.5. GUUCCGUUGGCGUAACGGUAACGCGUCUCCCUCGUAAGGAGAAGACUGCGGGUUAGAGUCCCGUACGGAACG [U16C C34G C55A] showed a yeast fitness of 0.58. Work on GUUCCGUUGGCGUAACGGUAACGCGUCUCCCUCGUAAGGAGAAGACUGCGGGUUGGAGUCCCGUACGGAACG [U16C C34G C55G] yielded a yeast fitness of at most 0.5. In the case of GUUCCGUUGGCGUAACGGUAACGCGUCUCCCUUCUCAGGAGAAGACUGCGGGUUCGAGUCCCGUACGGAACG [U16C C33U A36C], the yeast fitness is reported as 0.589. For GUUCCGUUGGCGUAACGGUAAGGCGUCUCCCUCCUAAGGAGAAGACUGCGGGAUCGAGUCCCGUACGGAACG [U16C C22G U53A], the yeast fitness was 0.544. Variant GUUCCGUUGGCGUAACGGUAACGCGUCUCCCUACUAAGGCGAAGACUGCGGGUUCGAGUCCCGUACGGAACG [U16C C33A A40C] has a yeast fitness of at most 0.5. GUUCCGUUGGCGUAACGGUAACGCGUCUGCCUCCUAAGGAGAAGACUGUGGGUUCGAGUGCCGUACGGAACG [U16C C29G C49U C60G] gave a yeast fitness of at most 0.5. Work on GUUCCGUUGGCGUAACGGUAACGCGUCUCCCUCGUAACGAGAAGACUGCGGGUUCGAGUCCGGUACGGCACG [U16C C34G G38C C62G A69C] yielded a yeast fitness of at most 0.5. GUUCCGUUGGCGUAACGGUAAUGCGUCUCCCUCCUAAGGAGAAGACUGCGGGUUCGAGUCCCGUACGCAACG [U16C C22U G68C] gave a yeast fitness of at most 0.5. Variant GUUCCGUUGGCGUAACGGUAACGCGUCUCCGUCCUAAGGAAAAGACUGCGGCUUCGAGUUCGGUAGGGAACG [U16C C31G G41A G52C C60U C62G C66G] has a yeast fitness of at most 0.5. For GUUCCGUUGGCGUAACGGUAACGCGUCUCCCUUCUAAGGAGAAGACUGCGGGUUCGAGUCCCCUACGGAACG [U16C C33U G63C], the yeast fitness was 0.508. For GUUCCGUUGGCGUAACGGUAACGCGUCUCCCUCCUAAGGAGAAGACUGCGGGUUCGAGUCCCGUACGGACCG [U16C A70C], the yeast fitness was 1.1. GUUCCGUUGGCGUAACGGUAACGCGUCUCCCUCCUAAGGAGAAGACUGCGGGUUCGAGUCCCGUACGGAGCG [U16C A70G] gave a yeast fitness of 0.945. For GUUCCGUUGGCGUAACGGUAACGGGUCUCCCACCUAAGGAGAAGACUGCGGGUUCGAGUCCCGUACGGCACG [U16C C24G U32A A69C], the yeast fitness was at most 0.5. In the case of GUUCCGUUGGCGUAACGGUAACGCGUCUUCCUCCUUAGGCGAAGAUUGCGGGUUCGAGUCCCGCACGGAACG [U16C C29U A36U A40C C46U U64C], the yeast fitness is reported as at most 0.5. Work on GUUCCGUUGGCGUAACGGUAACGCGUCUUCCUCCUUAGGAGAAGACUGCGGGUUCGAGUCCCGUAUAGAACG [U16C C29U A36U C66U G67A] yielded a yeast fitness of at most 0.5.
